We go through 167 variants from the RNAGym collection of RNA variant scans (doi:10.1126/science.aae0568).

The chains are these.
B1: tRNA (parent)
chain: GUUCCGUUGGCGUAAUGGUAACGCGUCUCCCUCCUAAGGAGAAGACUGCGGGUUCGAGUCCCGUACGGAACG

This sample holds only a part of the variants without activity. Where only a bound is given, the exact number is not on record here.

In the series the parent is B1. Put plainly: yeast fitness relative to wild type (ratio to wild type); higher = fitter; tRNA-Arg(CCU), competitive growth, 37 C, YPD. In short, it runs like this: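 Genotype frequency changes were the basis for Darwinian fitness relative to wild type. The frequencies came from 100-nucleotide paired-end sequencing of gene amplicons from the start population and each end population of pooled yeast strains with tRNA-Arg(CCU) gene variants at the native locus. Competition ran in YPD at 37°C for 24 hours in six replicates, genotypes needed ≥ 100 starting reads, and estimates < 0.5 were set to 0.5.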
As to A14U G23U U59A, the yeast fitness was at most 0.5.

As for A14U A37U C61G C62U, the yeast fitness is at most 0.5.

As for A14U C24G C46G G52A, the yeast fitness is at most 0.5.

As to A14U G48C C66A, the yeast fitness is at most 0.5.

Turning to A14U A21U A69C, the yeast fitness worked out at 0.566.

In the case of A14U C24A C55G, the yeast fitness was at most 0.5.

Take A14U C60U C62U A70G: the yeast fitness is at most 0.5.

Take A14U C27G C66U: the yeast fitness was at most 0.5.

As for A14U G18C G39C C49G, the yeast fitness is at most 0.5.

For the variant A14U C27G A36G C46A U59A, the yeast fitness amounted to 0.52.

In the case of A14U C29U A37U G41A, the yeast fitness was at most 0.5.

For the variant A14U A20C C27U U35C G48A A70U, the yeast fitness is at most 0.5.

Take A14U G68A: the yeast fitness came out at 0.721.

For the variant A14U G68C, the yeast fitness came out at 0.694.

Consider A14U G17C, for which the yeast fitness was determined as 0.514.

With A14U A20G C30G A42C A70G, the yeast fitness is at most 0.5.

With A14U A37G G44C A45C G50A C55G C66A, the yeast fitness is 0.539.

For A14U C30U U53A, the yeast fitness was at most 0.5.

Take A14U C34G A37C: the yeast fitness is at most 0.5.

A14U G38A: the yeast fitness came to 0.573.

As to A14U U16G U19A, the yeast fitness is at most 0.5.

With A14U C49U G52A, the yeast fitness is at most 0.5.

Turning to A14U A45U A69C, the yeast fitness was determined as 0.539.

As to A14U A43C C46U, the yeast fitness is at most 0.5.

With A14U G51A C61G, the yeast fitness was 0.602.

A14U C22A A43G C49U: the yeast fitness is at most 0.5.

Regarding A14U U26G, the yeast fitness was determined as 0.675.

For the variant A14U U26C, the yeast fitness was determined as 0.698.

A14U A20U: the yeast fitness turned out to be 0.588.

A14U A20G: the yeast fitness was determined as 0.749.

On to A14U C24U C33A G44C U47C, for which the yeast fitness is 0.534.

A14U C24G C31A A40G G44C C55U A69U: the yeast fitness is at most 0.5.

As for A14U C27U C55G G68C, the yeast fitness is at most 0.5.

A14U C30A G41A G56C: the yeast fitness is at most 0.5.

For the variant A14U G18C U35G C49A G68A, the yeast fitness was 0.59.

In the case of A14U A69C, the yeast fitness worked out at 0.635.

With A14U A69G, the yeast fitness turned out to be 0.608.

For the variant A14U U26G A36G C60A, the yeast fitness is at most 0.5.

Take A14U A15U C49A G51C U59A: the yeast fitness was at most 0.5.

Consider A14U A15G A65G, for which the yeast fitness is at most 0.5.

For the variant A14U C29U A37U A69U, the yeast fitness is at most 0.5.

For A14U U26G C33A A40U A69U, the yeast fitness is at most 0.5.

As for A14U A20U G52U, the yeast fitness came to 0.591.

On to A14U U47A C61A, for which the yeast fitness was at most 0.5.

As for A14U C24U G48C C62U A70C, the yeast fitness is at most 0.5.

With A14U C24G U26C U28C A45U C49A, the yeast fitness was at most 0.5.

In the case of A14U C55U, the yeast fitness is at most 0.5.

On to A14U G23A U64A C66A, for which the yeast fitness was at most 0.5.

As to A14U A20U G63A, the yeast fitness is at most 0.5.

Regarding A14U C27G A57U, the yeast fitness was determined as 0.527.

Take A14U A45G U53C A65U: the yeast fitness was at most 0.5.

Consider A14U A40C A57C C60U, for which the yeast fitness was at most 0.5.

In the case of A14U A43G C62U, the yeast fitness was at most 0.5.

A14U C24U C33A G44C U47C U64G: the yeast fitness was at most 0.5.

Take A14U A20C C31G C66A: the yeast fitness is at most 0.5.

For the variant A14U A40U G67A, the yeast fitness is 0.539.

Turning to A14U A45C, the yeast fitness was found to be 0.653.

For the variant A14U A45U, the yeast fitness amounted to 0.572.

Turning to A14U C24G A36U, the yeast fitness is at most 0.5.

On to A14U C30G C55U, for which the yeast fitness was at most 0.5.

Take A14U C61U: the yeast fitness amounted to 0.591.

With A14U G50U, the yeast fitness was found to be 0.601.

In the case of A14U C22U G25A C55G C60U, the yeast fitness is at most 0.5.

For A14U A40G C62G, the yeast fitness was at most 0.5.

For the variant A14U G23U G67C, the yeast fitness was at most 0.5.

Regarding A14U A43U A45G G68A, the yeast fitness is at most 0.5.

Turning to A14U C34G A37C C62U, the yeast fitness was at most 0.5.

As for A14U G17A G23A G63A, the yeast fitness is at most 0.5.

Consider A14U A57U, for which the yeast fitness is at most 0.5.

For the variant A14U A57C, the yeast fitness was at most 0.5.

In the case of A14U U16A C22U C24A, the yeast fitness is at most 0.5.

Consider A14U U19A G23C C29A C66A, for which the yeast fitness was 0.549.

Consider A14U U16A C27G A40U C49G A65U, for which the yeast fitness is at most 0.5.

In the case of A14U A42C U54A G67C A69U, the yeast fitness is at most 0.5.

Take A14U A20U C66U G67A: the yeast fitness is at most 0.5.

A14U U47A G67A: the yeast fitness was at most 0.5.

As for A14U G18A A21U A42G G68A, the yeast fitness was at most 0.5.

Regarding A14U C27A, the yeast fitness was 0.76.

Regarding A14U C27U, the yeast fitness was 0.594.

As to A14U C30U C46U G52C, the yeast fitness was at most 0.5.

As to A14U C24A C30U A37G, the yeast fitness is at most 0.5.

Take A14U U47G A65U: the yeast fitness was at most 0.5.

Regarding A14U A20C C24U, the yeast fitness is at most 0.5.

For the variant A14U A20C C24A, the yeast fitness is 0.554.

In the case of A14U C22U G25A C55G C60U G68C, the yeast fitness was at most 0.5.

A14U U19A C60G A70G: the yeast fitness was determined as 0.531.

For the variant A14U G23A, the yeast fitness was at most 0.5.

Consider A14U G23C, for which the yeast fitness came out at 0.508.

On to A14U C34G A43C C62A A70U, for which the yeast fitness was at most 0.5.

For the variant A14U G25A C27U C55G, the yeast fitness was at most 0.5.

For A14U G17A C22U G63C, the yeast fitness was at most 0.5.

On to A14U U26C A42U C60G, for which the yeast fitness was at most 0.5.

As to A14U C24G G41A G44A U53A C66U G68C, the yeast fitness is at most 0.5.

Turning to A14U C24U C34U C49G, the yeast fitness was at most 0.5.

Turning to A14U A36U A69U, the yeast fitness was 0.629.

Take A14U C29G C34G: the yeast fitness was at most 0.5.

As to A14U A36G A40G, the yeast fitness was at most 0.5.

Take A14U U16C A42U: the yeast fitness was at most 0.5.

Consider A14U A20G C24A C31U C33U A37U G48A A69U, for which the yeast fitness was at most 0.5.

In the case of A14U C55A C62U C66U, the yeast fitness came to 0.553.

Take A14U C27G C34A C61U C66G A69U: the yeast fitness is at most 0.5.

For the variant A14U C30U A42G C66G, the yeast fitness was at most 0.5.

For the variant A14U C29G C62U, the yeast fitness was at most 0.5.

As to A14U A20C U28C C46U G58A, the yeast fitness was 0.678.

With A14U U16A, the yeast fitness stood at 0.667.

As for A14U U16G U19A A42G C61G, the yeast fitness was found to be 0.535.

As to A14U G18A A40G C62A, the yeast fitness was at most 0.5.

On to A14U G17U C24A C30G, for which the yeast fitness is at most 0.5.

In the case of A14U U16A C33G A45C A69U, the yeast fitness is at most 0.5.

Consider A14U A20U A36U, for which the yeast fitness turned out to be 0.568.

In the case of A14U A21C A36C C49A C66G, the yeast fitness is at most 0.5.

A14U G17C U28C C30G G41C A42C U47C G50A C62A: the yeast fitness was at most 0.5.

In the case of A14U U28A, the yeast fitness worked out at 0.579.

Take A14U C31U C34A U64A: the yeast fitness is at most 0.5.

As to A14U C30A A43C G63A, the yeast fitness is at most 0.5.

For the variant A14U G44A, the yeast fitness was found to be 0.582.

As to A14U G44C, the yeast fitness stood at 0.673.

A14U C29U C55U: the yeast fitness was at most 0.5.

With A14U G50C A57G, the yeast fitness is at most 0.5.

Consider A14U U32G G52A G63C, for which the yeast fitness is at most 0.5.

For A14U A65C, the yeast fitness is 0.611.

A14U A65G: the yeast fitness amounted to 0.559.

For A14U A65U, the yeast fitness is 0.639.

For the variant A14U A40U A69U, the yeast fitness was 0.592.

For A14U A15G A45C G50A C62U, the yeast fitness came to 0.526.

Consider A14U C24G A57C A65G, for which the yeast fitness is at most 0.5.

On to A14U G38C C62A G67C, for which the yeast fitness was at most 0.5.

Consider A14U C29G C55G A69G A70G, for which the yeast fitness was at most 0.5.

In the case of A14U C22U A40U G44C A57C, the yeast fitness was 0.635.

In the case of A15C A20G, the yeast fitness amounted to 0.78.

A14U G23A A40U G48C C55U C61G: the yeast fitness is at most 0.5.

As for A14U C34G A43U C46A C62U A69C, the yeast fitness is at most 0.5.

In the case of A14U G18C G25A A70G, the yeast fitness is at most 0.5.

For the variant A14U C31A, the yeast fitness stood at 0.544.

For A14U A20G A69C, the yeast fitness was at most 0.5.

With A14U C29A C49A, the yeast fitness was at most 0.5.

As to A14U C30U U32C U64G, the yeast fitness was at most 0.5.

Consider A14U A15C G39C, for which the yeast fitness was found to be 0.546.

On to A14U C24U C33A G44C U47C C60G, for which the yeast fitness was at most 0.5.

A15C A20G C29G: the yeast fitness is at most 0.5.

Regarding A14U A40U, the yeast fitness was 0.597.

As for A14U A40G, the yeast fitness was 0.707.

Consider A14U G23A U28A C30A, for which the yeast fitness is at most 0.5.

Turning to A15C A20C C29A A57G, the yeast fitness is 0.561.

Consider A14U C31A C60A, for which the yeast fitness is 0.514.

Consider A14U A21G C61G A70U, for which the yeast fitness is at most 0.5.

For the variant A14U A36U G63A, the yeast fitness came to 0.533.

In the case of A14U C34A G48A U59C, the yeast fitness amounted to 0.541.

As to A14U G17A A43U, the yeast fitness was at most 0.5.

Turning to A15C A20G C31U A42C, the yeast fitness was at most 0.5.

For A14U U53A A65U, the yeast fitness was at most 0.5.

Turning to A14U A37C C62A C66A, the yeast fitness worked out at 0.574.

For A14U G23A C29G C46A C55G, the yeast fitness was determined as 0.57.

Consider A14U C22A A57C, for which the yeast fitness is at most 0.5.

Regarding A14U C24G C31A A40G G44C C55U, the yeast fitness was at most 0.5.

With A14U G25C A45G A69U, the yeast fitness is at most 0.5.

With A14U A36U G38A U54A, the yeast fitness was 0.536.

With A14U C24G C31A A40G G44C, the yeast fitness is at most 0.5.

Consider A14U A37U C66U, for which the yeast fitness was at most 0.5.

With A14U A20U A42G A65C A69C A70G, the yeast fitness is at most 0.5.

For A15C A20G C62U U64G, the yeast fitness is at most 0.5.

Turning to A14U G58A, the yeast fitness was 0.629.

Turning to A14U U53G C61U A70G, the yeast fitness was at most 0.5.

A14U G23A C27A G58C C61U: the yeast fitness is at most 0.5.

Consider A15C A20C G39C, for which the yeast fitness was at most 0.5.

On to A14U U19A C24U C55G A70U, for which the yeast fitness turned out to be 0.532.

Take A14U U26C C49A: the yeast fitness is at most 0.5.
